Assay outcomes deposited in PubChem BioAssay by several laboratories.
Shown are actives, neighbours in structure and some others; about 27% of the full set was active somewhere.
CYP2C9 inhib: human CYP2C9 inhibition. P11712. CYP2C9 Supersomes, luciferin-H conversion, luminescence. inhibition, % at 5 µM. 96,000 compounds, 20% hits. AID 777;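 active = blocking of liver enzyme CYP2C9 beyond about 50% at 5 µM, limit read from the data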
Cav3 T inh: inhibitors of human Cav3.2 T-type calcium channel; B-score at 10 µM; 100,000 compounds, 4% hits; O95180; Cav3.2-expressing cells, Fluo-4 calcium fluorescence FDSS; active compounds read low;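 active = single-dose well whose peak fluorescence ratio is a statistical outlier from its plate by either plate-standardised score or position-corrected B-score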
HIV Rev-RRE inh: HIV Rev-RRE protein-RNA interaction inhibition | P05866 | Rev peptide-RRE RNA binding, FRET | inhibition, % at 8 µM | 97,000 compounds, 0.79% hits | AID 704;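 active = inhibition above the screen-wide mean plus 3 SD, cut at about 35% in these data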
Target sequence (P05866 whole entry, looked up): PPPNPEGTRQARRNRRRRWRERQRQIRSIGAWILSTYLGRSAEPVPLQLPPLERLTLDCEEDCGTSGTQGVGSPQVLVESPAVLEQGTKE
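Assay system: Labelled RRE RNA duplex and labelled Rev peptide | Times: 5 min preincubation and 15 min binding, 25 °C | Detection: FRET, ex 480 nm, em 540 and 671 nm | Evaluation: % inhibition of FRET ratio versus controls | Benchmarks: DMSO wells as 0% and neomycin B wells as 100% inhibition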
CYP2C9 activ: increases human cytochrome P450 2C9 activity. 96,000 compounds, 1.4% hits. P11712. activation factor at 5 µM. recombinant CYP2C9, luciferin-H conversion, luminescence; active compounds read high; factor 1 = untreated enzyme, 0 = blocked;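 active = activation factor of 2 or more for CYP2C9 at a 5 µM dose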
CYP2C19 activ: cytochrome P450 2C19 (human) activation; P33261; recombinant CYP2C19, luciferin-H EGE luminescence; active compounds read high; 0 = fully inhibited enzyme, 1 = untreated enzyme; activation factor at 5 µM; 96,000 tested, under 10 active; AID 1025;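 active = activation factor of at least 2 at 5 µM in the primary screen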
Target sequence (P33261 whole entry, looked up): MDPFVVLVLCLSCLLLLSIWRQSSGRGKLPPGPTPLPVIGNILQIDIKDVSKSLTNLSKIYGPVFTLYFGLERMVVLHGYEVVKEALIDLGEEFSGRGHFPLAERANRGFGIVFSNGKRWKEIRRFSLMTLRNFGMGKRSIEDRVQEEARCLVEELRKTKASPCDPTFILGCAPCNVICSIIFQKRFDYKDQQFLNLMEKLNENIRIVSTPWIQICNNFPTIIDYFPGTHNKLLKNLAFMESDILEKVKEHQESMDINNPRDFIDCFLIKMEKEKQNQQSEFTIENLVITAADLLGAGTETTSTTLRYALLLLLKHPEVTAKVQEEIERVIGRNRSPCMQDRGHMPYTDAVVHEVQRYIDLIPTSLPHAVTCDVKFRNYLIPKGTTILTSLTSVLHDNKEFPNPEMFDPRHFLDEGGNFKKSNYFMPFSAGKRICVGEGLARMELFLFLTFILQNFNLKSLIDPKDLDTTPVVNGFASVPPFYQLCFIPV
CYP2C19 inhib: inhibitors of human CYP2C19; CYP2C19 Supersomes, luciferin-H EGE luminescence, 30 min; AID 778; 96,000 compounds, 21% hits; P33261; inhibition, % at 5 µM;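 active = CYP2C19 inhibition above a set limit at 5 µM in the primary screen, cut at about 50% in these data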
Large screens that a line does not name were inactive; [ ] = another dose, or the depositor's remark.

CCCCN1C(=O)C(O)(CC(=O)c2ccccc2OC)c2ccccc21 (configuration not stated)	none (no result: CYP2C9 inhib, HIV Rev-RRE inh, CYP2C9 activ, CYP2C19 activ, CYP2C19 inhib)
CC(=O)c1cccc(NC(=O)N2CCCC2C(=O)Nc2cc(C)ccc2C)c1 (configuration not stated)	none
Cn1c(=O)c2c(nc(NCc3ccc4c(c3)OCO4)n2Cc2ccccc2)n(C)c1=O	CYP2C9 inhib 65, Cav3 T inh -6, CYP2C19 inhib 56
CCCCNC(=O)c1ccc(NS(=O)(=O)c2ccccc2)cc1	CYP2C9 inhib 93.4
COc1ccc(NC(=O)CSc2nnc(-c3ccccn3)n2N)c(OC)c1	none
Cc1ccccc1C(=O)NC1CCN(Cc2nnnn2C2CCCC2)CC1	none (no result: CYP2C9 inhib, CYP2C9 activ, CYP2C19 activ, CYP2C19 inhib)
O=C(CCC1CCCC1)N1CCN(C2CCCC2)CC1	CYP2C19 inhib 73 (no result: HIV Rev-RRE inh)
COc1ccc(S(=O)(=O)NCCc2ccc(F)cc2)cc1	CYP2C19 inhib 100
CCOC(=O)c1ccc(N2C(=O)c3n[nH]c(C)c3C2c2ccco2)cc1 (configuration not stated)	CYP2C9 inhib 77, CYP2C19 inhib 81
O=C(CSc1ccsc1[N+](=O)[O-])NCCc1ccc(Cl)cc1	none
O=C(O)C1CCCCC1C(=O)NCCc1ccc(Cl)cc1 (configuration not stated)	CYP2C19 inhib 74.7 (no result: Cav3 T inh)
S=C(Nc1cccc(Cl)c1)Nc1ccccc1Oc1ccccc1	CYP2C9 inhib 65.9, Cav3 T inh -7.23
CCCCCC/C(=N\NS(C)(=O)=O)c1ccccc1	Cav3 T inh -4.9
COC(=O)C1=C(C)NC(=O)C1(NC(=O)c1cccnc1)C(F)(F)F (configuration not stated)	none (no result: CYP2C9 inhib, CYP2C9 activ, CYP2C19 activ, CYP2C19 inhib)
CCOc1nc(-c2ccc(OC)cc2)ccc1-c1noc(-c2cccnc2)n1	none (no result: CYP2C9 inhib, Cav3 T inh, CYP2C9 activ, CYP2C19 activ, CYP2C19 inhib)
CCC(C)NC(=O)c1ccccc1NC(=O)Nc1ccccc1 (configuration not stated)	none
CCCCc1ccc(CC2S/C(=C(\C#N)C(=O)N3CCOCC3)N(c3ccccc3)C2=O)cc1 (configuration not stated)	Cav3 T inh -3.9
COC(=O)[C@@]1(Cc2ccc(OC)cc2)[C@H]2c3cc(C(=O)N4CCCC4)n(CCc4c[nH]c5ccc(O)cc45)c3C[C@H]2CN1C(=O)c1ccccc1	none (no result: CYP2C9 inhib, HIV Rev-RRE inh, CYP2C9 activ, CYP2C19 activ, CYP2C19 inhib)
O=C(c1cc2cc(Br)ccc2oc1=O)N1CCN(c2ccccn2)CC1	none
CCc1nc(NCCCn2ccnc2)c2oc3ccccc3c2n1	CYP2C9 inhib 98, CYP2C19 inhib 91
Cc1ccc(OCC(=O)Nc2ccc(-c3nc4ncccc4o3)cc2)c(C)c1	CYP2C19 inhib 63
CCOC(=O)c1cc(NC(=O)c2c(C)noc2C)cc(C(=O)OCC)c1	CYP2C9 inhib 75
O=S(=O)(c1ccc2ccccc2c1)N(CC(O)COCc1ccco1)c1ccccc1 (configuration not stated)	Cav3 T inh -5.1
CC(C)Nc1nnc(SCC(=O)c2c(N)n(Cc3ccccc3)c(=O)n(C)c2=O)s1	CYP2C9 inhib 58 (no result: Cav3 T inh)
COc1ccc(S(=O)(=O)N(CC(=O)NCc2ccco2)c2ccccc2)cc1OC	CYP2C19 inhib 91
Cc1ccc(N2C(=O)CC(Sc3nc4ccccc4o3)C2=O)cc1Cl (configuration not stated)	none
O=C(COc1ccccc1Cl)N1CCN(c2ccc([N+](=O)[O-])c(N3CCOCC3)c2)CC1	CYP2C9 inhib 85
COc1ccc(OC)c(N)c1	none (no result: Cav3 T inh)
Oc1ccccc1C(=S)N1CCCCC1	CYP2C19 inhib 78 (no result: HIV Rev-RRE inh)
CC(C(=O)N1c2ccccc2Sc2ccccc21)n1nnc(-c2cccs2)n1 (configuration not stated)	CYP2C9 inhib 82.8, Cav3 T inh -6.99, CYP2C19 inhib 50.7
Cc1nc2nc(C)c(CCC(=O)Nc3ccc4c(c3)OCO4)c(C)n2n1	none
CC(=O)N1CCc2cc(C(=O)CN3CCN(C(=O)c4ccco4)CC3)ccc21	none
O=C(C1CC(c2ccc(F)cc2)=NO1)N1CCc2ccccc2C1 (configuration not stated)	CYP2C19 inhib 62.9
Cc1ccc2cc(C(c3nnnn3Cc3ccccc3)N3CCc4ccccc43)c(=O)[nH]c2c1 (configuration not stated)	none
Cc1nc(SCC(=O)NC(C)c2ccccc2)c2oc3ccccc3c2n1 (configuration not stated)	CYP2C9 inhib 80, CYP2C19 inhib 64
Cc1ccc(NC(=O)CSc2nnc(Cc3cccn3C)n2-c2ccc(F)cc2)cc1	Cav3 T inh -3.86
C=C1CCN([C@@H](CC(C)C)C(=O)NCc2ccccc2)S(=O)(=O)c2ccccc21	none (no result: CYP2C9 inhib, HIV Rev-RRE inh, CYP2C9 activ, CYP2C19 activ, CYP2C19 inhib)
CC(C)Cc1nnc(NS(=O)(=O)Cc2ccccc2)s1	CYP2C9 inhib 63
c1ccc2c(c1)oc1c(Nc3ccc(CN4CCOCC4)cc3)ncnc12	CYP2C19 inhib 60
CN(C)c1ccc(NC(=O)CN2C(=O)CC(c3ccccc3)=Nc3ccccc32)cc1	CYP2C9 inhib 72
CCOC(=O)C1CCCN(C(=O)c2cc3c(-c4cccc(OC)c4)nn(C)c3s2)C1 (configuration not stated)	CYP2C9 inhib 68, Cav3 T inh -4.2
Cc1nn(Cc2ccc(F)cc2)c(C)c1NC(=O)c1cc(-c2ccc3c(c2)OCO3)on1	none
CCCCN(CCCC)C(=O)/C=C/c1cccc([N+](=O)[O-])c1	CYP2C9 inhib 60, Cav3 T inh -6, CYP2C19 inhib 72
COC(=O)c1ccccc1NC(=O)CSc1nnnn1-c1ccc(C)cc1C	none
N#CC1=C(N)N(c2ccc(Oc3ccccc3)cc2)C(=O)C1	CYP2C9 inhib 52
O=C1CC(SCc2nc3ccccc3[nH]2)C(=O)N1c1cccc(F)c1 (configuration not stated)	CYP2C9 inhib 71.0, CYP2C19 inhib 81.1 (no result: Cav3 T inh)
CC(C)CCN(C(=O)Nc1ccccc1)C(C)c1cccs1 (configuration not stated)	CYP2C9 inhib 74, Cav3 T inh -4.8
COC(=O)C1CSC(C(=O)OC)N1C(=O)CN1CC(C)OC(C)C1 (configuration not stated)	none
C1=C(CCNCC2CC2)CCCC1	CYP2C19 inhib 54
COc1ccccc1C(=O)Nc1nnc(-c2ccc3c(c2)CCCC3)o1	CYP2C9 activ 2.1, CYP2C19 inhib 75.1 (no result: Cav3 T inh)
COc1cc(CCCN2C(=S)NC[C@@H]2CC2CCCCC2)cc(OC)c1OC	none (no result: CYP2C9 inhib, HIV Rev-RRE inh, CYP2C9 activ, CYP2C19 activ, CYP2C19 inhib)
Cn1cnc([N+](=O)[O-])c1Sc1ncccc1N	none
CCOc1ccc(NS(=O)(=O)c2ccc(NS(=O)(=O)c3ccccc3)cc2)cc1	CYP2C9 inhib 95, CYP2C19 inhib 55
